Source: PubChem BioAssay (Broad Institute)
HIF activator – HIF pathway transcriptional activation; U2OS HRE-luciferase reporter, luminescence; normalized: DMSO 0%, desferrioxamine 100%; activation, % at 7.5 µM (by protocol); 300,000 tested, 0.32% active;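 active means mean activation of at least 10% of the iron chelator positive control signal, with at least half of replicates also reaching 10%; inconclusive means mean and replicate majority disagree about reaching 10%; inactive means mean and most replicates under 10%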
AI-2 QS modul – Vibrio harveyi AI-2 quorum sensing modulation; activity change, % at 7.5 µM; Vibrio harveyi JMH597 AI-2 luminescence/OD600 ratio, 9 h; active compounds read low; strain lacks LuxN and CqsS sensors; 0 = neutral-control median; 300,000 tested, 0.4% active; in the data active means activity change below about -75%, passing the limit was not always enough; inconclusive means no clear call, values can overlap the other calls;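 further: luminescence divided by OD600 gain over 9 h not by final OD600 alone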
ARNT-TACC3 inh – disrupts binding between human ARNT and TACC3 | Q9Y6A5 | AlphaScreen His-ARNT PAS-B/GST-TACC3 binding, luminescence; TACC3 fragment carries E629A point mutation | inhibition, % at 9.99 µM | 390,000 tested, 0.66% active | AID 623870;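 active means mean inhibition of replicates at least 50% and at least half of replicates each reaching 50%; inconclusive means half or more replicates reach 50% but mean below 50%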
T cruzi repl – T. cruzi replication inhibition | T. cruzi beta-gal in NIH3T3, luminescence, 90 h | inhibition, % (concentration not given with the values) | 300,000 tested, 1.4% active | AID 1885;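 active means mean inhibition across valid replicates above about 55%, limit read from the data; inconclusive means mean below that limit but half or more replicates reach it; inactive means mean below it, under half of replicates reach it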;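 further: signal also drops with host cell toxicity which is not excluded here; higher percent means less beta-gal luminescence so fewer parasites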
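Read-out: Parasite load inhibition, % | Test system: Mouse NIH/3T3 fibroblasts infected with β-gal-expressing T. cruzi Tulahuen C4 | Amount: 5,000 cells/well | Medium: DMEM, 2% fetal bovine serum | Signal: GalScreen β-gal luminescence, detergent lysis, 60 min | Timing: 3 h attach, ≥90 h co-culture | Also added: Tulahuen C4 trypomastigotes, 5000/well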
Hits are given with their value; i = inactive; ? = inconclusive; nt = no result shown. An excerpt weighted towards active compounds, which were near 2% of everything screened.

SMILES	HIF activator	AI-2 QS modul	ARNT-TACC3 inh	T cruzi repl
CCCc1sc(N/N=C/c2ccccn2)nc1-c1ccc(Br)cc1	25	i	33	65
CCN1C(=O)[C@H]2[C@@H](c3ccc(-c4ccc5c(c4)OCO5)cc3)N[C@@](Cc3ccccc3)(C(=O)OC)[C@H]2C1=O	nt	nt	i	nt
CC(C)CC#Cc1ccc2c(c1)O[C@@H](CN(C)C(=O)c1cccc(F)c1)[C@H](C)CN([C@@H](C)CO)S2(=O)=O	nt	nt	i	nt
Cc1cc(C)nc(SCC(=O)NC2=NN=C(c3ccc(Br)cc3)CS2)n1	i	i	i	68
O=C(Cn1cnc([N+](=O)[O-])n1)N/N=C/c1ccc(O)cc1O	i	i	63.5	i
O=C1NN(c2cccc(Br)c2)C(=O)/C1=C\c1ccccc1	i	i	i	i
CCOC(=O)/C(=N\Nc1cccc(C(F)(F)F)c1)N1CCOCC1	708	i	i	i
O=C(NCCNC(=O)c1ccccn1)c1ccc(Cl)cc1	i	i	i	i
COc1ccc(CCNC(=O)C(=O)NCc2ccccn2)cc1	i	-79.0	i	i
CCc1ccc(/C=C\C(=O)N2CCCC2)cc1	i	i	i	i
O=C(Cn1cnc([N+](=O)[O-])c1)Nc1cc(Oc2ccc(Cl)cc2Cl)cc([N+](=O)[O-])c1	i	i	i	57
N#Cc1nc(-c2cccs2)oc1NCc1ccco1	nt	i	i	i
CCC1Oc2ccc(C)cc2N(CC(=O)N(Cc2cccnc2)Cc2ccc(C)o2)C1=O (centres undefined)	i	i	i	57.1
CCOc1ccc(N2C(=O)CC(SCCN)C2=O)cc1 (centres undefined)	i	i	i	i
CN(C)CC(=O)N[C@H]1C=C[C@@H](CC(=O)NCc2ccccc2F)O[C@@H]1CO	nt	nt	i	nt
COc1ccc(C(=O)C2CCCN(Cc3cnc(N4CCCC4)s3)C2)cc1OC (centres undefined)	i	i	nt	67
COc1ccc(C(=O)C2CCCN(C(=O)C3CCOCC3)C2)cc1OC (centres undefined)	424	i	i	i
CN(C[C@@H]1[C@@H](c2ccccc2)[C@H](CO)N1Cc1ccccn1)S(C)(=O)=O	nt	nt	i	nt
Oc1ccccc1/C=N/Nc1nc2ccccc2o1	26	i	i	56
CCCC(=O)Nc1ccc2c(c1)C(=O)N(C)C[C@H](OC)[C@@H](C)CN(Cc1ccccn1)[C@H](C)CO2	nt	nt	i	nt
CCCCCn1c(=O)[nH]c2cc(C(=O)NCCCN(C)Cc3ccccc3)ccc2c1=O	i	i	i	58
C[C@@H]1CN([C@@H](C)CO)C(=O)c2cccc(NC(=O)NC3CCCCC3)c2O[C@H]1CN(C)S(=O)(=O)c1ccc(Cl)cc1	nt	nt	i	nt
CCCNC(=O)C[C@H]1C[C@@H]2c3cc(NS(C)(=O)=O)ccc3O[C@@H]2[C@H](CO)O1	nt	nt	i	nt
O=C(C[C@@H]1CC[C@@H]2[C@H](COC[C@@H](O)CN2C(=O)C2CC2)O1)NCc1ccccc1Cl	nt	nt	i	nt
CC(=O)c1cc(CN2CCN(Cc3ccc(C)cc3)C(CCO)C2)cs1 (centres undefined)	i	i	nt	i
SMILES	HIF activator	AI-2 QS modul	ARNT-TACC3 inh	T cruzi repl
CCN1CCN(c2ccc(S(=O)(=O)N3CCCCC3)cc2NC(=O)Cc2ccccc2F)CC1	i	i	i	55
CC(=O)N(C)C[C@H]1Oc2ncc(-c3cccc(F)c3)cc2C(=O)N([C@@H](C)CO)C[C@@H]1C	nt	nt	i	nt
CCN1CCN(c2ccc(S(=O)(=O)N3CCCCC3)cc2NC(=O)c2cccc(C(F)(F)F)c2)CC1	i	i	i	68
Cc1ccc(S(=O)(=O)N(C)C[C@H]2Oc3ccc(NC(=O)Cc4ccccc4)cc3C(=O)N([C@H](C)CO)C[C@H]2C)cc1	nt	nt	i	nt
CC(=O)N1[C@H](CO)[C@@H](c2ccccc2)[C@H]1CN(C)S(=O)(=O)c1ccccc1	nt	nt	i	nt
Cc1ccc([N+](=O)[O-])cc1N(CC(=O)Nc1ccc(S(=O)(=O)Nc2cccc(C(F)(F)F)c2)cc1)S(C)(=O)=O	i	i	i	61
O=C(NCc1ccco1)c1ccc(Cn2cc([N+](=O)[O-])cn2)o1	i	i	i	i
C/C=C/c1cnc2c(c1)C(=O)N([C@H](C)CO)C[C@H](C)[C@@H](CN(C)C(=O)c1cnccn1)O2	nt	nt	i	nt
CO[C@H]1CN(C)C(=O)c2ccc(NC(=O)C3CCC3)cc2OC[C@H](C)N(Cc2ccncc2)C[C@@H]1C	nt	nt	i	nt
COc1ccccc1NC(=S)Nc1cccc2cnccc12	i	i	76	i
O=C(c1cccs1)N1N=C(c2ccccc2)CC1c1ccccc1O (centres undefined)	i	i	i	57.5
Cc1c(C(=O)Nc2nc3ccccc3[nH]2)oc2ccccc12	i	i	i	i
O=[N+]([O-])c1cc(/C=N/N/C(=N/c2ccccn2)c2ccccn2)ccc1O	i	i	66	i
C=CCn1c(CNc2ccccc2)nnc1SCC(=O)N/N=C/c1ccc(O)cc1O	i	i	58	i
COc1ccccc1N(CC(=O)N/N=C/c1ccc(SC)cc1)S(C)(=O)=O	i	i	i	i
O=C(C[C@H]1CC[C@H]2[C@@H](COC[C@@H](O)CN2C(=O)C2CC2)O1)NCc1ccncc1	nt	nt	i	nt
O=C(C[C@H]1C[C@@H]2c3cc(NS(=O)(=O)c4ccc(F)cc4)ccc3O[C@@H]2[C@H](CO)O1)NCc1cc(F)ccc1F	nt	nt	i	nt
FC(F)(F)c1ccc(CSc2ccccn2)cc1	10.0	i	i	i
CCN1CCN(c2ccc(S(=O)(=O)N3CCCCC3)cc2NC(=O)c2ccc([N+](=O)[O-])s2)CC1	i	i	i	55
Clc1ccc(-c2csc(=Nc3cccnc3)n2CCCn2ccnc2)cc1Cl	i	i	i	57.1
C[C@H]1CN([C@@H](C)CO)C(=O)c2cccc(NC(=O)C3CCCCC3)c2O[C@@H]1CN(C)C(=O)Nc1cccc2ccccc12	nt	nt	i	nt
CCCCNC(=O)c1cc(-c2ccc(F)cc2)on1	41	i	i	i
O=C(Nc1ccccc1F)N[C@H]1CC[C@@H](CCNC(=O)C2CCCCC2)O[C@H]1CO	nt	nt	i	nt
COc1cc(C2CC(c3cccs3)=NN2C(=O)CCl)ccc1OC(F)F (centres undefined)	i	i	i	61
Fc1cccc(Cc2noc(CN3CCCN(C4Cc5ccccc5C4)CC3)n2)c1	i	i	i	57
O=C(C[C@H]1CC[C@H](NC(=O)c2ccncc2)[C@H](CO)O1)NCC1CCCCC1	nt	nt	i	nt
COc1cc(NC(=O)c2cc(-c3ccccc3)on2)cc(OC)c1OC	i	i	i	i
O=C1C=C(c2ccccc2)CC(c2cccs2)C1n1cnc([N+](=O)[O-])c1 (centres undefined)	48	i	i	i
C[C@@H]1CN([C@@H](C)CO)C(=O)Cc2cc(NC(=O)Nc3ccccc3)ccc2O[C@@H]1CN(C)S(C)(=O)=O	nt	nt	i	nt
C[C@@H]1CN([C@H](C)CO)C(=O)c2cc(NC(=O)C3CCCCC3)ccc2O[C@H]1CN(C)C(=O)NC1CCCCC1	nt	nt	i	nt
